Bioassay records (PubChem BioAssay)
ATG4B inhibitor: inhibitors of human ATG4B cysteine protease. 0.51% of 340,000 active. inhibition, % at 8.33 µM. ATG4B cleavage of LC3-PLA2, NBD-HPC fluorescence, 1 h. Q9Y4P1. AID 504462; in the data active = inhibition above about 40%
Calb FLC: affects C. albicans growth with fluconazole; C. albicans CaCi-2 (fluconazole-resistant clinical isolate) + fluconazole, Alamar Blue growth, 48 h; growth inhibition, % (test concentration not listed); 0.57% of 300,000 active;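 active = growth inhibition above about 58% in most replicates, limit read from the data, passing the limit was not always enough; inconclusive = exactly half the replicates above a set limit; inactive = most replicates below a set limit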;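 also: all wells also contain fluconazole at 8 µg/ml as a sub-toxic cotreatment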
UCH37 inh: human UCH37 deubiquitinating enzyme inhibition. Q9Y5K5. purified proteasome/UCH37, Ub-AMC cleavage fluorescence. inhibition, % (no concentration beside the values). 0.33% of 330,000 active. AID 588478;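 active = mean inhibition over replicate wells above about 20%, limit read from the data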
Target sequence (Q9Y5K5 whole entry, looked up): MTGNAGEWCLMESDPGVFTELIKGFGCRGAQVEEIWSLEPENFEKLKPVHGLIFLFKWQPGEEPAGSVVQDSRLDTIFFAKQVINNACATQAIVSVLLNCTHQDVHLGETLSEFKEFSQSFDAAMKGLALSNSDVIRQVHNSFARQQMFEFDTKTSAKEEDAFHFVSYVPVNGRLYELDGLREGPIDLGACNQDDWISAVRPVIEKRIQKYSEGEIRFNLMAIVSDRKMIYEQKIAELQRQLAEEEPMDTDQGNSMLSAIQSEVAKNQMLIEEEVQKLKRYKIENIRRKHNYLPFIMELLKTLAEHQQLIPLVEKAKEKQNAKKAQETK
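Assay system: Proteasome-bound UCH37. Buffer or medium: pH 7.4 Tris-HCl (50 mM) with ovalbumin, ATP-MgCl2, DTT. Incubation: 30 min preincubation with enzyme, 25 min cleavage at room temperature. Measured by: fluorescence, ex 355 nm, em 460 nm. Read-out basis: percent inhibition. Control set: wells without proteasome as full block, compound-free enzyme plus substrate as uninhibited.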
NALP3 yeast inh: NALP3 inhibition in yeast | Yeast reconstituted NLRP3/ASC/caspase-1, beta-gal luminescence, 24 h | inhibition, % at 10 µM | 0.39% of 330,000 active;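 active = inhibition of 50% or more; inactive = inhibition below 50%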
ALR H2O2 inh: blocks human ALR sulfhydryl oxidase activity; P55789; purified ALR, DTT oxidation, H2O2 HRP-luminol luminescence; inhibition, % (concentration not given with the values); 3.8% of 290,000 active; AID 485317;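 active = mean replicate inhibition above about 79%, with every replicate also reaching it, limit read from the data; inconclusive = only one of the two criteria met; inactive = mean below limit and not every replicate reaching it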
Target sequence (P55789 whole entry, looked up): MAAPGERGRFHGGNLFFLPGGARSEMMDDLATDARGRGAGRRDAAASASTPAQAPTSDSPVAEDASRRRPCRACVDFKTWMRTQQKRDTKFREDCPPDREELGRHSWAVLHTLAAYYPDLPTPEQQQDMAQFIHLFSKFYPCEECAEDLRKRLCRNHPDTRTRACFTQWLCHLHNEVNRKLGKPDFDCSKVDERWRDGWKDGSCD
NALP1 inh: blocks the NALP1 inflammasome reconstituted in yeast. S. cerevisiae NALP1/ASC/caspase-1 growth, X-gal OD620, 72 h. AID 2071. inhibition, % at 10 µM. 0.61% of 280,000 active; in the data active = inhibition mostly above about 24%, no sharp cut-off; inactive = mostly below about 32%
A number is an active result; 0 = inactive; ? = inconclusive; - = no result given; ! = a repeat was not active. Sampled rows, rich in hits. Any-hit rate of the full collection: about 4.8%.

SMILES | ATG4B inhibitor | Calb FLC | UCH37 inh | NALP3 yeast inh | ALR H2O2 inh | NALP1 inh
O=C(CSc1nc2ccccc2c(=O)n1-c1ccc(F)cc1)Nc1ccc(Cl)c(S(=O)(=O)N2CCOCC2)c1 | 0 | 0 | 0 | 0 | 0 | 0
O=C1CC(c2ccco2)Sc2ccccc2N1 (configuration not stated) | 0 | 0 | 0 | 0 | - | 0
CCCCNC(=O)c1cn(C)c2ccc(S(=O)(=O)N3CCCC3)cc2c1=O | 0 | 85 | 0 | 0 | 0 | 0
Cc1c(NC(=O)c2cccc(F)c2)c(=O)n(-c2ccccc2)n1C | 0 | 0 | 0 | 0 | 0 | 0
CC(=NNC(=S)NC1CCCCC1)c1c(F)cccc1F | - | - | 0 | - | - | -
Cc1ccc2c(c1)c1c3n2CCN(C(=O)C2CC2)C3CCC1 (configuration not stated) | 0 | 0 | 0 | 0 | 0 | 0
Cc1ccc(Cc2nnc(SCC(=O)Nc3ccccc3)n(N)c2=O)cc1 | 0 | 0 | 0 | 0 | 97.7 | -
COc1ccc(Cc2nnc(SCC(=O)Nc3ccc(C)cc3)n(N)c2=O)cc1 | 0 | 0 | 0 | 0 | 0 | -
CCOc1cc(C=NNC(=O)CN2CCCCC2)ccc1OCc1cccc(Cl)c1 | - | - | 0 | - | - | -
Cc1ccc(-c2ccc(S(=O)(=O)N3CCN(C)CC3)cc2)cc1 | 0 | 0 | 0 | 0 | 0 | 0
Cc1cc(SCC(=O)c2ccc(Cl)cc2)nc(=O)[nH]1 | 0 | 0 | 0 | 0 | - | 0
Cc1ccc(NC(=S)Nc2ccc3[nH]c(=O)[nH]c3c2)cc1 | 0 | 0 | 0 | 0 | 99 | 0
CC(=O)Nc1ccc(NC(=O)CSc2ncc(C(=O)Nc3ccc(F)cc3)c(=O)n2C)cc1 | 0 | 0 | 0 | 0 | 99 | -
Nc1n[nH]c(-c2cccc([N+](=O)[O-])c2)n1 | 0 | 92.6 | 0 | 0 | 0 | 0
NC(=O)c1c(N=Cc2cccnc2)sc2c1CCCC2 | - | - | 0 | - | - | -
N#CCCNN=C(Cc1nc2ccccc2[nH]1)c1cccc(Cl)c1 | - | - | 0 | - | - | -
Cc1ccccc1NC(=O)CC1SC(=O)N(c2ccccc2)C1=O (configuration not stated) | 0 | 0 | 0 | 0 | 97 | 0
COc1ccc(C=NNC(=O)Nc2cccc3nsnc23)cc1 | - | - | 0 | - | - | -
COc1cc(C=NNc2cccc(C)c2)ccc1OC(=O)c1ccco1 | - | - | 0 | - | - | -
Cc1ccc(-c2nc(CS(=O)CC(=O)NCCN3CCCCCC3)c(C)o2)cc1 (configuration not stated) | 0 | 0 | 0 | 0 | 98 | 0
Cc1cc2c(N3CCCCC3C)ncnc2s1 (configuration not stated) | 0 | 0 | 0 | 0 | 97 | 0
Cc1ccc2oc(=O)c3cnn(CC(=O)N(CCN(C)C)Cc4ccco4)c3c2c1 | 0 | 0 | 0 | 0 | - | 41.1
CCOc1ccc(/C=C\C(C)=NO)cc1 | - | - | 0 | - | - | -
CC(/C=C/c1ccc2c(c1)OCO2)=NNC(=O)C(O)c1ccccc1 (configuration not stated) | - | - | 0 | - | - | -
CC(=O)c1cccc(Nc2nc(-c3ccccc3)nc3ccccc23)c1 | 0 | 0 | 0 | 0 | - | 0
SMILES | ATG4B inhibitor | Calb FLC | UCH37 inh | NALP3 yeast inh | ALR H2O2 inh | NALP1 inh
Nc1[nH]c(N=NC(=O)c2ccc(F)cc2)c2ccccc12 | 0 | 0 | 0 | 0 | 98.8 | 0
CCCNC(=O)c1ccc2c(=O)c(O)c(-c3ccc(Cl)c([N+](=O)[O-])c3)[nH]c2c1 | 0 | 114 | 0 | 0 | 0 | 0
Cc1ccccc1N1CCN(CCN2C(=O)CC(=C3c4ccccc4-c4ccccc43)C2=O)CC1 | 0 | 90 | 0 | 0 | 0 | -
O=C(NN=Cc1cccs1)c1cc(-c2ccc3ccccc3c2)n[nH]1 | - | - | 0 | - | - | -
COCc1cc(C)nc(NN=Cc2ccc(Cl)c(Cl)c2)c1C#N | - | - | 0 | - | - | -
Cc1cccc(OCC(=O)NN=Cc2sc(=O)n(Cc3cccc(C(=O)O)c3)c2Cl)c1 | - | - | 0 | - | - | -
COc1ccc(N=C2S/C(=C\c3ccc(Cl)c([N+](=O)[O-])c3)C(=O)N2CCN(C)C)cc1 | 0 | 0 | - | 0 | - | 0
Cc1cc(C(=O)NN=Cc2cccc([N+](=O)[O-])c2)c(C)o1 | - | - | 0 | - | - | -
O=C(Nc1ncc([N+](=O)[O-])s1)c1cccs1 | 0 | 108 | 0 | 0 | 97! | 0
COc1cc(/C=N/O)cc(Br)c1OC | 0 | 0 | - | 0 | 90 | 0
O=S(=O)(c1ccc(F)cc1)n1ccc(-c2cccc(OCc3c(F)cccc3Cl)c2)n1 | 0 | 0 | 0 | - | 0 | 28
Cc1ccc(NC(NC(=O)c2cccs2)C(Cl)(Cl)Cl)cc1 (configuration not stated) | 0 | 0 | 0 | 0 | 98 | 0
COc1ccc(OC)c(-c2cc(C(=O)NN=C(C)c3cccnc3)c3ccccc3n2)c1 | - | - | 0 | - | - | -
COc1cccc(NC(=O)CSCc2cc(=O)n3nc(C4CC4)sc3n2)c1 | 0 | 0 | 0 | 0 | 98.8 | 0
O=c1c2ccccc2nc(COc2ccccc2)n1N=Cc1ccc(O)c(O)c1 | - | - | 0 | - | - | -
COc1ccc(N2CCN(C(CNC(=O)C(=O)NCCCO)c3ccco3)CC2)cc1 (configuration not stated) | 0 | 0 | 0 | 0 | 86 | 0
O=C(NNS(=O)(=O)c1ccc(C(=O)NC2CCCC2)cc1)c1ccncc1 | 0 | 0 | 0 | 0 | 99 | 0
COc1ccc(C=NNC(=O)Cc2n[nH]c(=O)[nH]c2=O)cc1 | - | - | 0 | - | - | -
CCCn1c(N)c(C(=O)CSc2nc3ccccc3s2)c(=O)[nH]c1=O | 0 | 0 | 0 | 0 | 97.1 | 0
O=C(NN=Cc1ccco1)C1CC(=O)N(c2ccccc2)C1 (configuration not stated) | - | - | 0 | - | - | -
c1ccc2c(c1)nnn1c3ccccc3nc21 | - | 0 | - | 0 | 0 | 0
CCc1nnc(NC(=O)CSc2ncc(-c3ccccc3)n2C)s1 | 0 | 86.4 | 0 | 0 | 0 | 0
Cc1ccc(-c2cc(C(=O)NC3=NCCS3)c3ccccc3n2)cc1C | 0 | 0 | 0 | - | 89.9 | 0
Cc1ccc(NCC(=O)NN=Cc2c[nH]c3ccccc23)cc1 | - | - | 0 | - | - | -
CCOc1cc(CNCc2ccccn2)cc(Cl)c1OC | 0 | 0 | 0 | 0 | 0 | 0
SMILES | ATG4B inhibitor | Calb FLC | UCH37 inh | NALP3 yeast inh | ALR H2O2 inh | NALP1 inh
O=S(=O)(c1cccc(-c2nc3ccccc3s2)c1)N1CCOCC1 | 0 | 0 | 0 | 0 | 0 | 0
CCOc1cc(/C=C/c2cc(C(=O)O)c3ccccc3n2)ccc1O | 0 | 0 | 0 | 0 | 88.6 | 0
COc1cccc(-c2cc(N)nn2C(=O)Nc2ccc(Cl)cc2)c1 | 0 | 0 | 0 | 0 | 100 | 0
CCn1c(CS(=O)Cc2ccc(Cl)cc2Cl)nnc1SCc1c(Cl)cccc1Cl (configuration not stated) | 0 | 0 | 0 | 0 | 99 | 0
CN1C(=O)CC(C(=O)O)SC1=Nc1cc(Cl)c(O)c(Cl)c1 (configuration not stated) | 0 | 0 | 0 | 0 | 98.6 | 0
OC(CCN1CCCCC1)(c1ccccc1)C1C[C@@H]2C=C[C@H]1C2 (some centres not stated) | 0 | - | 0 | 0 | 0 | -
O=C(CSc1nc2ccccc2[nH]1)NN=Cc1ccco1 | - | - | 0 | - | - | -
COc1ccccc1NC(=O)Nc1ccccc1C#N | 0 | 0 | 0 | 0 | 0 | 0
COc1ccccc1N1CCN(C(=O)CSc2ccccc2)CC1 | 0 | 0 | 0 | 0 | 99 | 0
COc1cc(C=NN2CCN(c3ccccc3OC)CC2)ccc1OC(C)=O | - | - | 0 | - | - | -
Oc1ccccc1Cn1nnc2ccccc21 | 0 | 0 | 0 | 0 | - | 0
O=C(C1CC1)N1CCN=C1SCc1cccc(F)c1 | 0 | - | 0 | 0 | 99 | 0
